The record followed here is ChEMBL document CHEMBL1129991, “Inhibition of uridine phosphorylase. Synthesis and structure-activity relationships of aryl-substituted 1-((2-hydroxyethoxy)methyl)-5-(3-phenoxybenzyl)uracil” (J Med Chem, 1997).

SMILES strings stand for the structures.

A short description of the test: Tested for inhibition of Uridine Phosphorylase (UrdPase) in murine liver. In outline:
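Mouse liver enzyme in a radiochemical assay: [2-¹⁴C]uridine (170 µM, 7.1 µCi/µmol) converted to [2-¹⁴C]uracil in 20 mM potassium phosphate pH 8.0, 1 mM EDTA, 1 mM dithiothreitol, with or without inhibitor. Incubated 30 min at 37 °C, stopped by heating 1 min at 100 °C. Uridine and uracil separated by TLC. Enzyme amount set to give 10% conversion uninhibited.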
The compound `O=c1[nH]c(=O)n(COC(CO)CO)cc1Cc1cccc(Oc2cccc(F)c2)c1` came in with an IC50 of 0.0082 µM.

Regarding `O=c1[nH]c(=O)n(COC(CO)CO)cc1Cc1cccc(Oc2ccc(F)cc2)c1`, the IC50 was 0.022 µM. As for `O=c1[nH]c(=O)n(COCCO)cc1Cc1cccc(Oc2ccccc2)c1`, the figure is 0.014 µM. Under `O=c1[nH]c(=O)n(COC(CO)CO)cc1Cc1cccc(Oc2ccccc2)c1` stands 0.01 µM; under `O=c1[nH]c(=O)n(COCCO)cc1Cc1cccc(Oc2ccc(Cl)cc2)c1`, 0.084 µM. As for `COc1cccc(Oc2cccc(Cc3cn(COCCO)c(=O)[nH]c3=O)c2)c1`, the figure is 0.031 µM; as for `O=c1[nH]c(=O)n(COCCO)cc1Cc1cccc(Oc2cccc(Cl)c2)c1`, 0.015 µM.

For `O=c1[nH]c(=O)n(COCCO)cc1Cc1cccc(Oc2ccc(F)cc2)c1`, the IC50 is 0.098 µM. Under `O=c1[nH]c(=O)n(COC(CO)CO)cc1Cc1cccc(Oc2cccc(Cl)c2)c1` stands 0.0014 µM; under `N#Cc1cccc(Oc2cccc(Cc3cn(COCCO)c(=O)[nH]c3=O)c2)c1`, 0.0059 µM. As for `COc1ccc(Oc2cccc(Cc3cn(COCCO)c(=O)[nH]c3=O)c2)cc1`, the figure is 0.21 µM; as for `O=c1[nH]c(=O)n(COCCO)cc1Cc1cccc(Oc2cccc(F)c2)c1`, 0.014 µM. As for `Cc1cccc(Oc2cccc(Cc3cn(COCCO)c(=O)[nH]c3=O)c2)c1`, the figure is 0.013 µM. `O=c1[nH]c(=O)n(COCCO)cc1Cc1cccc(Oc2cccc(C(F)(F)F)c2)c1` yielded an IC50 of 0.032 µM.
